# Assay results from PubChem BioAssay AID743208 (The Scripps Research Institute Molecular Screening Center, 2013).
# Screen size: about 2,100 compounds; about 30 (1%) were called active. The list is a sample of the results. A number with no mark means an inactive call.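 How the source made its calls: active means inhibition above about 20% chosen separately for each screening run (limit read from the data); inactive means the rest.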
# Molecular target: Disintegrin and metalloproteinase domain-containing protein 10 (Homo sapiens) (UniProt O14672)
# Assay: blockers of ADAM10 peptide cleavage – biochemical, QFRET, triplicate, confirmation (AID 743208);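 further: 0% = DMSO wells and 100% = marimastat wells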
# Conditions: EDANS fluorescence, at 6.95 µM, hits give high values
# How it was run: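 Material: ADAM10 enzyme, FRET peptide substrate | Technique: Fluorescence of cleaved EDANS peptide, excitation 359 nm, emission 460 nm | Evaluation: % inhibition relative to DMSO and marimastat wells | Repeats: Triplicate per compound | Times: 30 min preincubation and 3 h reaction at 25 °C | Benchmarks: DMSO low control, 1 µM marimastat high control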
# Chain of Disintegrin and metalloproteinase domain-containing protein 10 (Homo sapiens) (O14672 214-748 limits assumed): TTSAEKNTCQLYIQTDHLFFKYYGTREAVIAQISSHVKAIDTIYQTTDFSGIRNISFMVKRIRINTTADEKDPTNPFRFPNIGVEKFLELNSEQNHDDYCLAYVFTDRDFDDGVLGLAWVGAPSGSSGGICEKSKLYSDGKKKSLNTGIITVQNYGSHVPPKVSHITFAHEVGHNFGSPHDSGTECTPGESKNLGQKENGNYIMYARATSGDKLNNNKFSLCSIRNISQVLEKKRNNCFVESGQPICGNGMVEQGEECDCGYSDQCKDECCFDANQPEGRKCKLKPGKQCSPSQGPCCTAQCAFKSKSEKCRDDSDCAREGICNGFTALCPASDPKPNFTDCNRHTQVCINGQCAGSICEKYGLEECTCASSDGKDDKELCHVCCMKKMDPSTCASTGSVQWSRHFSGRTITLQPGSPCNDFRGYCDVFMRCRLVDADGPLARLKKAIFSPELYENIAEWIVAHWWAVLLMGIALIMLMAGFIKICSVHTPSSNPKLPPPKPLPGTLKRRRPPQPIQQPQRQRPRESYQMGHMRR
row,SMILES,inhibition [%]
1,COc1cc(Cl)c(S(=O)(=O)N2CCN(Cc3ccc4c(c3)OCO4)CC2)cc1Cl,3.51
2,O=C(/C=C/c1ccc(F)cc1)NC(=S)NNC(=O)c1cccnc1,0.49
3,O=C(CC(O)(C(F)(F)F)C(F)(F)F)Nc1ccc(Cl)c(Cl)c1,2.03
4,CCOc1ccc(N2C(=O)CC(N(CCc3ccc(OC)c(OC)c3)C(=S)Nc3ccccc3)C2=O)cc1 (stereo not drawn),0.13
5,CC(C)(C)OC(=O)CNC(=O)c1[nH]cnc1C(=O)N[C@@H](Cc1ccccc1)C(=O)OCc1ccccc1,6.97
6,COc1cccc(C2CC(c3ccccc3)=NN2S(=O)(=O)c2ccccc2)c1OC (stereo not drawn),4.77
7,Cc1cc(C)cc(NC(=S)NCCc2c[nH]c3ccccc23)c1,2.41
8,COc1ccc(NS(=O)(=O)c2ccc(C)c(C(=O)NNC(=O)c3csc(N4CCOCC4)n3)c2)cc1,2.95
9,CCC1(C)Cc2c(sc3nnn(CC(=O)Nc4ccc(Cl)cc4)c(=O)c23)CO1 (stereo not drawn),6.24
10,O=C(CSC1=NCCS1)Nc1nc(-c2ccccc2)cs1,0.24
11,COc1ccc(C(N)c2csc(NC(=O)Nc3cccc(C(F)(F)F)c3)n2)cc1 (stereo not drawn),3.14
12,O=C1NC(Nc2nc3ccccc3s2)(C(F)(F)F)C(=O)N1C1CCCCC1 (stereo not drawn),3.12
13,Cc1cc(C)cc(NC(=O)CSCc2cnn(-c3ccccc3)c2-n2cccc2)c1,7.84
14,Cc1ccc(OCc2nnc(SC/C=C/c3ccccc3)n2Cc2ccco2)cc1,5.61
15,CC(C)(C)N1C(=O)[C@H]2[C@@H](c3ccc(Br)cc3)N3C(=O)N(c4cccc(Cl)c4)C(=O)[C@@]3(C)[C@H]2C1=O,2.62
16,O=C(Nc1cccc(S(=O)(=O)Nc2ccc(Cl)cc2)c1)c1ccc2c(c1)OCCO2,8.03
17,O=C(NCc1ccccc1)c1onc(CSc2nc3ccccc3[nH]2)c1C(=O)NCc1ccccc1,5.46
18,CC(C)Oc1ccc(CC(=O)NNC(=S)Nc2ccc(Br)cc2)cc1,3.54
19,COC(=O)C1NN=C(C(=O)c2ccc(Br)cc2)C1c1cccc(Br)c1 (stereo not drawn),3.07
20,COc1ccc(C(=O)NNC(=S)NC(=O)c2ccccc2)cc1,0.52
21,COc1ccc([C@H]2CC(=O)C=C(c3ccc(OC(F)(F)F)cc3)C2)cc1OC,1.68
22,COc1cc(/C=C2/SC(=S)N(Cc3ccccc3)C2=O)cc(OC)c1O,7.56
23,O=C(Oc1cccc(N2C(=O)C3C4c5ccccc5C(c5ccccc54)C3C2=O)c1)c1ccco1 (stereo not drawn),3.26
